Converted amounts (≈) assume the structure as drawn. The source made the active and inactive calls.
Assays:
Enterococcus faecium = assay: Antibacterial activity against Enterococcus faecium 7130724 by CLSI M07-A8 method; type: functional
Outline: (§1)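 Broth microdilution MIC run per CLSI M07-A8 (2009).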

Staphylococcus aureus [1] = assay: Antibacterial activity against Staphylococcus aureus ATCC 49951 infected in CD1 mouse assessed as protection against bacterial infection administered 5 hrs post infection measured on day 5; type: functional
Outline: (§2)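 Mouse lethal systemic infection: ip injection of 1 × 10^8 cfu/mouse (10−100× minimal lethal dose), E. faecalis in 50% sterile rat fecal extract, S. aureus in 0.9% NaCl. Therapy by tail-vein bolus at several doses, six mice per group. Started immediately for E. faecalis; at 1 and 5 h post-inoculation for S. aureus.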

Streptococcus pyogenes = assay: Antibacterial activity against Streptococcus pyogenes ATCC BAA-595 by CLSI M07-A8 method; type: functional; outline: as §1
Streptococcus pneumoniae = assay: Antibacterial activity against Streptococcus pneumoniae by CLSI M07-A8 method; type: functional, organism-based; outline: as §1
Enterococcus faecalis [2] = assay: Antibacterial activity against Enterococcus faecalis ATCC 29212 by CLSI M07-A8 method; type: functional; outline: as §1
Staphylococcus aureus [3] = assay: Antibacterial activity against methicillin-resistant Staphylococcus aureus isolate A4.018 by CLSI M07-A8 method; type: functional
Staphylococcus aureus [4] = assay: Antibacterial activity against GE2270-A-resistant Staphylococcus aureus harboring tufA G258D mutant gene by CLSI M07-A8 method; type: functional
Enterococcus faecalis [5] = assay: Antibacterial activity against Enterococcus faecalis isolate NB04025 infected in CD1 mouse assessed as protection against bacterial infection administered immediately after infection measured on day 5; type: functional; conditions: isolate NB04025, 120 h; outline: as §2

| SMILES | MIC (Enterococcus faecium) | ED50 (Staphylococcus aureus [1]) | MIC (Streptococcus pyogenes) | Activity (Streptococcus pneumoniae) | MIC (Enterococcus faecalis [2]) | MIC (Staphylococcus aureus [3]) | Activity (Staphylococcus aureus [4]) | ED50 (Enterococcus faecalis [5]) | MIC (Staphylococcus aureus [4]) |
| --- | --- | --- | --- | --- | --- | --- | --- | --- | --- |
| CNC(=O)C[C@@H]1NC(=O)c2csc(n2)-c2ccc(-c3nc(NC(=O)OCCCCN)cs3)nc2-c2csc(n2)-c2csc(n2)[C@H]([C@@H](O)c2ccccc2)NC(=O)CNC(=O)c2nc(sc2COC)[C@H](C(C)C)NC(=O)c2nc1sc2C | 1 µg/mL (≈ 0.825 µM) | 6.48 mg/kg | 8 µg/mL (≈ 6.6 µM) | Active | 0.5 µg/mL (≈ 0.413 µM) | 1 µg/mL (≈ 0.825 µM) | inactive | – | – |
| CNC(=O)C[C@@H]1NC(=O)c2csc(n2)-c2ccc(-c3nc(NC(=O)OCCCC(=O)O)cs3)nc2-c2csc(n2)-c2csc(n2)[C@H]([C@@H](O)c2ccccc2)NC(=O)CNC(=O)c2nc(sc2COC)[C@H](C(C)C)NC(=O)c2nc1sc2C | 0.06 µg/mL (≈ 0.0489 µM) | 5.4 mg/kg | 1 µg/mL (≈ 0.815 µM) | Active | 0.03 µg/mL (≈ 0.0245 µM) | 0.06 µg/mL (≈ 0.0489 µM) | inactive | 3.1 mg/kg | – |
| CNC(=O)C[C@@H]1NC(=O)c2csc(n2)-c2ccc(-c3nc(NC(=O)OCCC[C@H](N)C(=O)O)cs3)nc2-c2csc(n2)-c2csc(n2)[C@H]([C@@H](O)c2ccccc2)NC(=O)CNC(=O)c2nc(sc2COC)[C@H](C(C)C)NC(=O)c2nc1sc2C | 32 µg/mL (≈ 25.5 µM) | – | 8 µg/mL (≈ 6.37 µM) | Active | 8 µg/mL (≈ 6.37 µM) | 8 µg/mL (≈ 6.37 µM) | inactive | – | – |
| CNC(=O)C[C@@H]1NC(=O)c2csc(n2)-c2ccc(-c3nc(NC(=O)OCCCCCN)cs3)nc2-c2csc(n2)-c2csc(n2)[C@H]([C@@H](O)c2ccccc2)NC(=O)CNC(=O)c2nc(sc2COC)[C@H](C(C)C)NC(=O)c2nc1sc2C | 0.5 µg/mL (≈ 0.408 µM) | – | 8 µg/mL (≈ 6.53 µM) | Active | 0.5 µg/mL (≈ 0.408 µM) | 1 µg/mL (≈ 0.816 µM) | inactive | – | – |
| CNC(=O)C[C@@H]1NC(=O)c2csc(n2)-c2ccc(-c3nc(NC(C)=O)cs3)nc2-c2csc(n2)-c2csc(n2)[C@H]([C@@H](O)c2ccccc2)NC(=O)CNC(=O)c2nc(sc2COC)[C@H](C(C)C)NC(=O)c2nc1sc2C | 1 µg/mL (≈ 0.878 µM) | – | > 32 µg/mL | Active | 1 µg/mL (≈ 0.878 µM) | 2 µg/mL (≈ 1.76 µM) | – | – | > 32 µg/mL |
| CNC(=O)C[C@@H]1NC(=O)c2csc(n2)-c2ccc(-c3nc(NC(=O)NCCC(=O)O)cs3)nc2-c2csc(n2)-c2csc(n2)[C@H]([C@@H](O)c2ccccc2)NC(=O)CNC(=O)c2nc(sc2COC)[C@H](C(C)C)NC(=O)c2nc1sc2C | 2 µg/mL (≈ 1.65 µM) | – | 8 µg/mL (≈ 6.6 µM) | Active | 1 µg/mL (≈ 0.825 µM) | 1 µg/mL (≈ 0.825 µM) | – | – | > 32 µg/mL |
| CNC(=O)C[C@@H]1NC(=O)c2csc(n2)-c2ccc(-c3nc(NC(=O)CCC(=O)O)cs3)nc2-c2csc(n2)-c2csc(n2)[C@H]([C@@H](O)c2ccccc2)NC(=O)CNC(=O)c2nc(sc2COC)[C@H](C(C)C)NC(=O)c2nc1sc2C | 0.5 µg/mL (≈ 0.418 µM) | – | 4 µg/mL (≈ 3.34 µM) | Active | 0.25 µg/mL (≈ 0.209 µM) | 0.25 µg/mL (≈ 0.209 µM) | inactive | – | – |
| CNC(=O)C[C@@H]1NC(=O)c2csc(n2)-c2ccc(-c3nc(NC(=O)NCCCC(=O)O)cs3)nc2-c2csc(n2)-c2csc(n2)[C@H]([C@@H](O)c2ccccc2)NC(=O)CNC(=O)c2nc(sc2COC)[C@H](C(C)C)NC(=O)c2nc1sc2C | 4 µg/mL (≈ 3.26 µM) | – | 16 µg/mL (≈ 13.1 µM) | Active | 1 µg/mL (≈ 0.816 µM) | 1 µg/mL (≈ 0.816 µM) | inactive | – | – |
| CNC(=O)C[C@@H]1NC(=O)c2csc(n2)-c2ccc(-c3nc(NC(=O)/C=C\C(=O)O)cs3)nc2-c2csc(n2)-c2csc(n2)[C@H]([C@@H](O)c2ccccc2)NC(=O)CNC(=O)c2nc(sc2COC)[C@H](C(C)C)NC(=O)c2nc1sc2C | 2 µg/mL (≈ 1.67 µM) | – | 16 µg/mL (≈ 13.4 µM) | Active | 1 µg/mL (≈ 0.837 µM) | 1 µg/mL (≈ 0.837 µM) | inactive | – | – |
| CNC(=O)C[C@@H]1NC(=O)c2csc(n2)-c2ccc(-c3nc(NC(=O)c4ccc(C(=O)O)cn4)cs3)nc2-c2csc(n2)-c2csc(n2)[C@H]([C@@H](O)c2ccccc2)NC(=O)CNC(=O)c2nc(sc2COC)[C@H](C(C)C)NC(=O)c2nc1sc2C | < 0.06 µg/mL | 4.4 mg/kg | 4 µg/mL (≈ 3.21 µM) | Active | 0.125 µg/mL (≈ 0.1 µM) | 0.25 µg/mL (≈ 0.201 µM) | – | 0.8 mg/kg | – |
| CNC(=O)C[C@@H]1NC(=O)c2csc(n2)-c2ccc(-c3nc(NC(=O)CCCC(=O)O)cs3)nc2-c2csc(n2)-c2csc(n2)[C@H]([C@@H](O)c2ccccc2)NC(=O)CNC(=O)c2nc(sc2COC)[C@H](C(C)C)NC(=O)c2nc1sc2C | 0.5 µg/mL (≈ 0.413 µM) | – | 8 µg/mL (≈ 6.61 µM) | Active | 0.25 µg/mL (≈ 0.207 µM) | 0.25 µg/mL (≈ 0.207 µM) | inactive | – | – |
| CNC(=O)C[C@@H]1NC(=O)c2csc(n2)-c2ccc(-c3nc(-n4cnc(C(=O)O)c4)cs3)nc2-c2csc(n2)-c2csc(n2)[C@H]([C@@H](O)c2ccccc2)NC(=O)CNC(=O)c2nc(sc2COC)[C@H](C(C)C)NC(=O)c2nc1sc2C | > 32 µg/mL | – | > 32 µg/mL | Active | 4 µg/mL (≈ 3.36 µM) | 4 µg/mL (≈ 3.36 µM) | – | – | > 32 µg/mL |
| CNC(=O)C[C@@H]1NC(=O)c2csc(n2)-c2ccc(-c3nc(NC(=O)c4cnc(C(=O)O)cn4)cs3)nc2-c2csc(n2)-c2csc(n2)[C@H]([C@@H](O)c2ccccc2)NC(=O)CNC(=O)c2nc(sc2COC)[C@H](C(C)C)NC(=O)c2nc1sc2C | 0.25 µg/mL (≈ 0.201 µM) | 13.9 mg/kg | 8 µg/mL (≈ 6.42 µM) | Active | 0.25 µg/mL (≈ 0.201 µM) | 0.5 µg/mL (≈ 0.401 µM) | – | 2.2 mg/kg | – |
| CNC(=O)C[C@@H]1NC(=O)c2csc(n2)-c2ccc(-c3nc(NC(=O)O[C@H]4C[C@@H](C(=O)O)C4)cs3)nc2-c2csc(n2)-c2csc(n2)[C@H]([C@@H](O)c2ccccc2)NC(=O)CNC(=O)c2nc(sc2COC)[C@H](C(C)C)NC(=O)c2nc1sc2C | 0.03 µg/mL (≈ 0.0242 µM) | 2.9 mg/kg | 1 µg/mL (≈ 0.807 µM) | Active | 0.06 µg/mL (≈ 0.0484 µM) | 0.06 µg/mL (≈ 0.0484 µM) | – | 1 mg/kg | – |
| CNC(=O)C[C@@H]1NC(=O)c2csc(n2)-c2ccc(-c3nc(NC(=O)OCCN)cs3)nc2-c2csc(n2)-c2csc(n2)[C@H]([C@@H](O)c2ccccc2)NC(=O)CNC(=O)c2nc(sc2COC)[C@H](C(C)C)NC(=O)c2nc1sc2C | 1 µg/mL (≈ 0.845 µM) | – | 16 µg/mL (≈ 13.5 µM) | Active | 1 µg/mL (≈ 0.845 µM) | 1 µg/mL (≈ 0.845 µM) | inactive | – | – |
| CNC(=O)C[C@@H]1NC(=O)c2csc(n2)-c2ccc(-c3nc(NC(=O)OC(C)(C)C)cs3)nc2-c2csc(n2)-c2csc(n2)[C@H]([C@@H](O)c2ccccc2)NC(=O)CNC(=O)c2nc(sc2COC)[C@H](C(C)C)NC(=O)c2nc1sc2C | > 128 µg/mL | – | > 128 µg/mL | Active | > 128 µg/mL | > 128 µg/mL | – | – | > 32 µg/mL |
| CNC(=O)C[C@@H]1NC(=O)c2csc(n2)-c2ccc(-c3nc(NC(=O)COCC(=O)O)cs3)nc2-c2csc(n2)-c2csc(n2)[C@H]([C@@H](O)c2ccccc2)NC(=O)CNC(=O)c2nc(sc2COC)[C@H](C(C)C)NC(=O)c2nc1sc2C | 2 µg/mL (≈ 1.65 µM) | – | 4 µg/mL (≈ 3.3 µM) | Active | 0.5 µg/mL (≈ 0.412 µM) | 0.5 µg/mL (≈ 0.412 µM) | inactive | – | – |
| CNC(=O)C[C@@H]1NC(=O)c2csc(n2)-c2ccc(-c3nc(NC(=O)CC(=O)O)cs3)nc2-c2csc(n2)-c2csc(n2)[C@H]([C@@H](O)c2ccccc2)NC(=O)CNC(=O)c2nc(sc2COC)[C@H](C(C)C)NC(=O)c2nc1sc2C | 2 µg/mL (≈ 1.69 µM) | – | 8 µg/mL (≈ 6.77 µM) | Active | 1 µg/mL (≈ 0.846 µM) | 1 µg/mL (≈ 0.846 µM) | inactive | – | – |
